# Laboratory results from ChEMBL document CHEMBL4689842, “EUbOPEN Chemogenomics Library wave 1” (2021).
# Where “and” joins values, the source holds several entries; their conditions need not be identical. Identical values can stand only once.
# Tested on: U2OS
# Experiment: Multiplex assay against U2OS
# Assay type: toxicity, cell-based
# Conditions: human
# Summary of the method: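 Imaging took place on a CQ1 microscope at 37°C and 5% CO2 once compound had been added to live cells stained at seeding with Hoechst33342, BioTracker Green Microtubule Cytoskeleton Dye, MitoTracker Red and Annexin V Alexa Fluor 680. CellPathfinder machine-learning gating classed cells as Hoechst high-intensity objects or normal cells, classed normal cells as having healthy, pyknosed or fragmented nuclei, and classed pyknosed cells as mitotic or apoptotic. Tubulin, mitochondrial-mass and membrane-permeability phenotypes are per cents of the healthy-nucleus cells.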
# [1] = 12 h, 10 µM, compound concentration 10 uM, replicate 1
# [2] = 12 h, 10 µM, compound concentration 10 uM, replicate 2
# [3] = 24 h, 10 µM, compound concentration 10 uM, replicate 1
# [4] = 24 h, 10 µM, compound concentration 10 uM, replicate 2
# [5] = 12 h, 1 µM, compound concentration 1 uM, replicate 1
# [6] = 12 h, 1 µM, compound concentration 1 uM, replicate 2
# [7] = 24 h, 1 µM, compound concentration 1 uM, replicate 1
# [8] = 24 h, 1 µM, compound concentration 1 uM, replicate 2
# [9] = 48 h, 1 µM, compound concentration 1 uM, replicate 1
# [10] = 48 h, 1 µM, compound concentration 1 uM, replicate 2
# [11] = 48 h, 10 µM, compound concentration 10 uM, replicate 1
# [12] = 48 h, 10 µM, compound concentration 10 uM, replicate 2
smiles,measurement,setting,value
CN(c1ccccc1CNc1nc(Nc2ccc3c(c2)CC(=O)N3)ncc1C(F)(F)F)S(C)(=O)=O,Population Apoptotic (%),[1],40% and 75%
same,Population Healthy Nuclei (%),[1],44% and 89%
same,Population Hoechst High Intensity Objects (%),[1],7% and 4%
same,Population Mitochondria Different-Phenotype (%),[1],30% and 26%
same,Population Mitotic Cells (%),[1],59% and 25%
same,Population Normal (%),[1],92% and 95%
same,Population Tubulin-Different-Phenotype (%),[1],72% and 24%
same,Total Cell Count,[1],122 and 100
same,Population Apoptotic (%),[2],91% and 33%
same,Population Fragmented Nuclei (%),[2],23% and 11%
same,Population Healthy Nuclei (%),[2],59% and 85%
same,Population Hoechst High Intensity Objects (%),[2],17% and 6%
same,Population Membrane Permeable-Phenotype (%),[2],27% and 12%
same,Population Mitochondria Different-Phenotype (%),[2],37% and 32%
same,Population Normal (%),[2],82% and 93%
same,Population Tubulin-Different-Phenotype (%),[2],55% and 32%
same,Total Cell Count,[2],116 and 91
same,Population Fragmented Nuclei (%),[3],16%
same,Population Healthy Nuclei (%),[3],56% and 83%
same,Population Mitochondria Different-Phenotype (%),[3],57% and 45%
same,Population Normal (%),[3],81% and 96%
same,Population Tubulin-Different-Phenotype (%),[3],72% and 37%
same,Total Cell Count,[3],125 and 100
same,Population Apoptotic (%),[4],59% and 30%
same,Population Fragmented Nuclei (%),[4],13% and 10%
same,Population Healthy Nuclei (%),[4],53% and 78%
same,Population Hoechst High Intensity Objects (%),[4],19% and 8%
same,Population Mitochondria Different-Phenotype (%),[4],51% and 52%
same,Population Mitotic Cells (%),[4],40% and 69%
same,Population Normal (%),[4],80% and 91%
same,Population Tubulin-Different-Phenotype (%),[4],48% and 38%
same,Total Cell Count,[4],130 and 91
Cc1ccccc1C(c1ccccc1C)N1C2CCC1CC(O)(c1ccccc1)C2 (stereo not drawn),Population Healthy Nuclei (%),[5],82%
same,Population Mitotic Cells (%),[5],66%
same,Population Normal (%),[5],89%
same,Total Cell Count,[5],131
same,Population Healthy Nuclei (%),[6],81%
same,Population Mitotic Cells (%),[6],50%
same,Population Normal (%),[6],90%
same,Total Cell Count,[6],80
same,Population Healthy Nuclei (%),[1],73%
same,Population Mitotic Cells (%),[1],64%
same,Population Normal (%),[1],96%
same,Total Cell Count,[1],158
same,Population Healthy Nuclei (%),[2],81%
same,Population Mitotic Cells (%),[2],60%
same,Population Normal (%),[2],86%
same,Total Cell Count,[2],71
same,Population Healthy Nuclei (%),[7],82%
same,Population Mitotic Cells (%),[7],88%
same,Population Normal (%),[7],97%
same,Total Cell Count,[7],149
same,Population Healthy Nuclei (%),[8],77%
same,Population Mitotic Cells (%),[8],80%
same,Population Normal (%),[8],95%
same,Total Cell Count,[8],89
same,Population Healthy Nuclei (%),[3],74%
same,Population Mitotic Cells (%),[3],65%
same,Total Cell Count,[3],201
same,Population Healthy Nuclei (%),[4],65%
same,Population Mitotic Cells (%),[4],50%
same,Population Normal (%),[4],93%
same,Total Cell Count,[4],85
same,Population Healthy Nuclei (%),[9],89%
same,Population Mitotic Cells (%),[9],68%
same,Total Cell Count,[9],157
same,Population Healthy Nuclei (%),[10],88%
same,Population Mitotic Cells (%),[10],87%
same,Population Normal (%),[10],97%
same,Total Cell Count,[10],98
same,Population Healthy Nuclei (%),[11],71%
same,Population Mitotic Cells (%),[11],43%
same,Population Normal (%),[11],95%
same,Total Cell Count,[11],289
same,Population Healthy Nuclei (%),[12],68%
same,Population Mitotic Cells (%),[12],40%
same,Population Normal (%),[12],85%
same,Total Cell Count,[12],141
